# OXTR agonist = activates the human oxytocin receptor. P30559. CHO-OTR cells, Fluo-8 calcium fluorescence; normalized: DMSO 0%, oxytocin 100%. activation, % at 3 µM. 320,000 compounds, 0.32% hits;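 active = activation above the mean of all tested compounds plus 3 SD, cutoff set per screening run, cut at about 20% in these data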;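 note: peak over basal fluorescence ratio from a 100 s FLIPR kinetic read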
# TAAR1 antag = antagonists of human TAAR1; inhibition, % at 3 µM; 360,000 compounds, 1.5% hits; CHO RD-HGA16 TAAR1, Fluo-8 calcium fluorescence, antagonist; Q96RJ0;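 active = inhibition above a per-plate cutoff, the mean inhibition of test compounds on that plate plus 3 SD, cut at about 49% in these data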;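 note: 0% = DMSO plus EC80 beta-PEA response and 100% = DMSO alone without agonist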
#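 Assay system: CHO-derived RD-HGA16 cells stably expressing human TAAR1 plus Gα16. Timing: 140 s kinetic read after compound, 140 s after agonist. Technique: kinetic Fluo-8 calcium fluorescence measurement. Measure: % inhibition of agonist calcium response.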
# V1aR counter = counter-screen for oxytocin receptor agonists: human V1a receptor agonists | 320,000 compounds, 0.25% hits | P37288 | activation, % at 3 µM | CHO-V1R cells, Fluo-8 calcium fluorescence, agonist mode; 0% DMSO, 100% 3 nM vasopressin;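 active = activation above the mean activation of all tested compounds plus 3 SD, per screening run, cut at about 20% in these data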;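 note: signal is peak over basal fluorescence ratio across a 100 second FLIPR read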
# Target sequence (P37288 whole entry, looked up): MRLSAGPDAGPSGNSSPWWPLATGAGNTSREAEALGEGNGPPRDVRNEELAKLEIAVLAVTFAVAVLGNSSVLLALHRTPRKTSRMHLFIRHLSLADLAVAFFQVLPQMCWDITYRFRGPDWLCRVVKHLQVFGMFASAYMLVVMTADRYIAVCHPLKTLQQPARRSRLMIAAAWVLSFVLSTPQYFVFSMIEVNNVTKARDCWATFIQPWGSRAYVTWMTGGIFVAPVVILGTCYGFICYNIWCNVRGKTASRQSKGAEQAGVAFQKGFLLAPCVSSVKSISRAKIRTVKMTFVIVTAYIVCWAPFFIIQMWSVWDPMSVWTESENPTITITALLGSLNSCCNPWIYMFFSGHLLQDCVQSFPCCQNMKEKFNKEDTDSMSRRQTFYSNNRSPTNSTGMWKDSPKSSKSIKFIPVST
# TAAR1 ag = agonists of human TAAR1 | CHO RD-HGA16 TAAR1, Fluo-8 calcium fluorescence; vehicle wells 0%, saturating PEA agonist 100% | activation, % at 3 µM | 360,000 compounds, 0.99% hits | AID 624467;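 active = activation above the mean activation of all test compounds in the run plus 3 SD, cut at about 38% in these data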
#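 Repeats: no replicates (n 1) | Material: CHO-derived RD-HGA16 cells with stable Gα16 and human TAAR1 | Technique: Kinetic Fluo-8 calcium fluorescence | Schedule: 17-24 h seeding, 75 min 37 °C dye, 30 min RT | Evaluation: % activation from peak over basal fluorescence ratio, DMSO-to-PEA scaled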
# OXTR potentiate = potentiates the human oxytocin receptor response. 320,000 compounds, 0.061% hits. CHO-OTR cells, Fluo-8 calcium fluorescence, potentiator mode; 0% = oxytocin EC15, 100% = EC100. activation, % at 3 µM. P30559;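 active = activation above that plate's cutoff, the mean activation of tested compounds plus 3 SD, cut at about 6.6% in these data, passing the limit was not always enough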;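 note: 100% uses oxytocin at 75 nM as the full agonist control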
#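 Assay system: CHO cell line stably expressing human OTR | Also added: Oxytocin at about EC15, sub-maximal agonist stimulus | Times: Compound 6 min at room temperature before oxytocin, 100 s read | Measured by: Fluo-8 intracellular calcium fluorescence, ex 470-495, em 515-575 nm | Controls: EC15 oxytocin alone as 0%, 75 nM oxytocin as 100%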
# TAAR1 ag conf = human TAAR1 agonism, confirmed; shares compounds with TAAR1 ag; CHO RD-HGA16 TAAR1, Fluo-8 calcium fluorescence; scaled: DMSO 0%, maximal phenethylamine 100%; activation, % at 3 µM; 2,400 compounds, 82% hits;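 active = activation above a cutoff set at the run's mean compound activation plus 3 SD, cut at about 39% in these data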
# Ga16 ag counter = nonselective agonist in parental cells, TAAR1 agonist counter-screen. shares compounds with TAAR1 ag. CHO-Ga16 parental, Fluo-8 calcium fluorescence; normalized to maximal ATP response, DMSO zero. activation, % at 3 µM. 2,400 compounds, 50% hits. AID 651787;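 active = activation above the run cutoff, the mean activation over all tested wells plus 3 SD, cut at about 12% in these data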;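 note: 0% = DMSO wells and 100% = maximal ATP response on the peak over basal ratio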
# TAAR1 desensitize = counter-screen for human TAAR1 agonists: agonists that desensitize TAAR1; shares compounds with TAAR1 ag; CHO RD-HGA16 hTAAR1, Fluo-8 calcium, beta-PEA response inhibition; inhibition, % at 3 µM; 2,400 compounds, 46% hits;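 active = inhibition above the run cutoff, the mean inhibition of all test compounds plus 3 SD, cut at about 49% in these data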;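 note: beta-PEA stimulus applied at its EC80; loss of beta-PEA calcium signal after compound pretreatment read as receptor desensitization; 0% = DMSO with beta-PEA at EC80 and 100% = DMSO alone without agonist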
# Ga16 nonsel ant = counter-screen for TAAR1 agonists: nonselective Ga16 antagonists; CHO-Ga16 ATP-induced calcium, Fluo-8 fluorescence; AID 651952; 2,400 compounds, 39% hits; shares compounds with TAAR1 ag; inhibition, % at 3 µM;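 active = inhibition above the plate's mean compound inhibition plus 3 SD, computed per plate, cut at about 22% in these data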;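 note: 0% = EC80 ATP with DMSO and 100% = DMSO wells without ATP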
# An asterisk follows results filed as active; . = no result given. An excerpt weighted towards active compounds, which were near 2.3% of everything screened.
SMILES,OXTR agonist,TAAR1 antag,V1aR counter,TAAR1 ag,OXTR potentiate,TAAR1 ag conf,Ga16 ag counter,TAAR1 desensitize,Ga16 nonsel ant
CC(C)C[C@H]1CN=C(Nc2ccccc2)N1CCCC1CCCCC1,15,15,5,58*,-12,58*,26*,33,27*
COC(=O)[C@]12C[C@H](CC(=O)NCC34CC5CC(CC(C5)C3)C4)C(=O)N(Cc3ccccc3)C1=C[C@H](C(C)C)O[C@@H]2C1CC1,.,-3,.,1,.,.,.,.,.
CCc1nc2ccc(C(=O)N(C)CCCN(C)C)cn2c1N(CC)CCOC,.,-7,.,0,.,.,.,.,.
Cc1cccc(C)c1NC(=O)C1(C)CN(S(C)(=O)=O)CC(=O)N1Cc1cccs1 (configuration not stated),.,-1,.,0,.,.,.,.,.
Cn1nc(C(=O)OCc2ccccc2F)c2ccccc2c1=O,3,94*,6,432*,-14,9,11,25,28*
Cc1cc2c(cc(C(=O)OCC(=O)NC3CCCCC3)n2C)o1,.,52*,.,67*,.,23,34*,52*,42*
O=C(NCCc1ccccc1)c1nc2nc(-c3cccs3)cc(C(F)(F)F)n2n1,-3,84*,-1,84*,-6,91*,4,90*,18
COc1cccc(-c2ccc(NC(=O)C3CCCN(Cc4cnc(N(C)C)s4)C3)cc2)c1 (configuration not stated),11,28,6,63*,-4,64*,33*,30,18
Cc1ccc(NC(=O)c2cnccn2)cc1C,0,-29,1,-1,-7,.,.,.,.
COc1ccc(-c2cc(=O)c3cccc(CC(=O)O)c3o2)cc1,.,-5,.,0,.,.,.,.,.
CCOC(=O)C1CCCN(C(c2ccccn2)c2c(C)[nH]c3ccccc23)C1 (configuration not stated),0,71*,0,67*,1,74*,2,84*,1
O=C(Nc1ccccc1F)c1coc(=O)c(Br)c1,0,-12,0,5,-2,.,.,.,.
CC(=O)N1CCc2c(sc(NC(=O)c3ccc([N+](=O)[O-])o3)c2C(N)=O)C1,.,2,.,-1,.,.,.,.,.
C#CCOc1ccccc1C(=O)NNc1ccc([N+](=O)[O-])cc1[N+](=O)[O-],.,19,.,2,.,.,.,.,.
COC(=O)c1sc(NC(=S)NC(=O)c2ccccc2Cl)nc1C,3,-15,10,50*,-2,29,23*,11,12
COc1ccc(CN2CCN(C(=O)c3ccco3)CC2)c(OC)c1OC,0,-23,0,5,0,.,.,.,.
Nc1nc(SCC(=O)Nc2ccccc2)[nH]c(=O)c1-c1ccccc1,0,-2,-1,6,-2,.,.,.,.
CC(C)CNC(=O)c1ccccc1-c1ccccc1C(=O)O,0,3,-1,54*,-12,7,5,-2,7
CCOc1ccc(NS(=O)(=O)c2ccc(NC(=S)NC(C)=O)cc2)cc1,29*,22,27*,85*,-14,75*,48*,53*,33*
CCCC(=NC(C)CC)C1=C(O)CC(c2ccccc2)CC1=O (configuration not stated),-2,-1,-1,58*,-15,86*,56*,2,6
O=C(NCCc1cccs1)C1CC(c2ccccc2[N+](=O)[O-])=NO1 (configuration not stated),0,12,0,46*,-10,57*,3,32,15
O=C(c1ccccc1)c1ccc(OCC(O)CNCc2cccc(Cl)c2)cc1 (configuration not stated),.,7,.,58*,.,95*,43*,60*,40*
COC(=O)[C@@]12C[C@@H](CC(=O)NCC34CC5CC(CC(C5)C3)C4)C(=O)N(Cc3ccc4c(c3)OCO4)C1=CCC(C)(C)C2,.,-9,.,-1,.,.,.,.,.
CCCOc1ccc(C(=O)NNC(=S)NC(=O)c2cc(-c3ccccc3)nc3ccccc23)cc1,0,22,1,55*,-14,83*,72*,77*,74*
COc1ccc(C=NCC2OCCc3ccccc32)cc1OC (configuration not stated),0,.,2,.,-2,.,-1,.,7
SMILES,OXTR agonist,TAAR1 antag,V1aR counter,TAAR1 ag,OXTR potentiate,TAAR1 ag conf,Ga16 ag counter,TAAR1 desensitize,Ga16 nonsel ant
COC(=O)[C@@]1(Sc2ccc(C)cc2)CC(=O)N(c2ccc(Cl)cc2)[C@@H]1c1ccccc1,.,48,.,1,.,.,.,.,.
COc1ccccc1NS(=O)(=O)c1cccc(NC(=O)Nc2ccc(Cl)cc2)c1,9,76*,10,56*,-19,46*,19*,93*,58*
CCOc1ccccc1CN1CCNC(=O)C1CC(=O)NCc1nccn1CC (configuration not stated),0,-16,1,0,-6,.,.,.,.
CN(CCNC(=O)c1ccc(CS(=O)(=O)c2c(Cl)cccc2Cl)o1)CCc1ccccc1,0,-17,1,44*,-8,55*,5,8,7
O=C1C=CC(=O)N1Cc1ccccn1,.,-3,.,2,.,.,.,.,.
Cc1cc(N2CCN(C(=O)OC(C)(C)C)C[C@@H]2C)ccc1N1CCN(Cc2ccccc2)[C@H](C)C1,.,9,.,-2,.,.,.,.,.
CCOC(=O)C1=C(Cc2ccc(C)cc2)C(=O)c2ccccc2C1=O,5,54*,4,54*,-5,19,23*,42,44*
COC(=O)[C@]12CCCCC=C1N(Cc1ccccc1)C(=O)[C@H](CC(=O)NCc1cccs1)C2,.,8,.,8,.,.,.,.,.
CCOC(=O)C(NCCc1ccc(F)cc1)(NC(=O)CC)C(F)(F)F (configuration not stated),-1,18,1,51*,2,64*,6,10,-3
CC(C)(C)NC(=O)C(C1CC1)n1c(-c2ccccc2)nc2ccccc21 (configuration not stated),.,-2,.,0,.,.,.,.,.

# Assay outcomes from PubChem.
